Test results taken from PubChem BioAssay.
Calls of active or inactive are those of the source.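 Rule for the calls, unless noted: active = viability at or under a set limit in both replicates, limit being median viability minus 3 SD (cut at about 48% in these data, passing the limit was not always enough); inconclusive = at or under the limit in just one replicate; inactive = at or above the limit in both replicates.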

Key:
[1] = reducers of endogenous Her2 protein level, primary screen, SKBR3 breast tumor cells, AlphaScreen, ATP viability (AID 461;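 active = Her2 level under about 52% in both replicate screens, with viability over 70% of control, limit read from the data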;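 for Her2 level: lower value means less Her2 protein in the cells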;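 for viability: percent of carrier control wells set as 100% viability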); conditions: 18-24 h, measured here: SKBR3 viability, ATP luminescence, at 10 µM
[2] = target: Receptor tyrosine-protein kinase erbB-2 (Homo sapiens) (UniProt P04626); assay: as above; conditions: 18-24 h, at 10 µM, stronger effect = lower value
Chain of Receptor tyrosine-protein kinase erbB-2 (Homo sapiens) (P04626 whole entry, looked up): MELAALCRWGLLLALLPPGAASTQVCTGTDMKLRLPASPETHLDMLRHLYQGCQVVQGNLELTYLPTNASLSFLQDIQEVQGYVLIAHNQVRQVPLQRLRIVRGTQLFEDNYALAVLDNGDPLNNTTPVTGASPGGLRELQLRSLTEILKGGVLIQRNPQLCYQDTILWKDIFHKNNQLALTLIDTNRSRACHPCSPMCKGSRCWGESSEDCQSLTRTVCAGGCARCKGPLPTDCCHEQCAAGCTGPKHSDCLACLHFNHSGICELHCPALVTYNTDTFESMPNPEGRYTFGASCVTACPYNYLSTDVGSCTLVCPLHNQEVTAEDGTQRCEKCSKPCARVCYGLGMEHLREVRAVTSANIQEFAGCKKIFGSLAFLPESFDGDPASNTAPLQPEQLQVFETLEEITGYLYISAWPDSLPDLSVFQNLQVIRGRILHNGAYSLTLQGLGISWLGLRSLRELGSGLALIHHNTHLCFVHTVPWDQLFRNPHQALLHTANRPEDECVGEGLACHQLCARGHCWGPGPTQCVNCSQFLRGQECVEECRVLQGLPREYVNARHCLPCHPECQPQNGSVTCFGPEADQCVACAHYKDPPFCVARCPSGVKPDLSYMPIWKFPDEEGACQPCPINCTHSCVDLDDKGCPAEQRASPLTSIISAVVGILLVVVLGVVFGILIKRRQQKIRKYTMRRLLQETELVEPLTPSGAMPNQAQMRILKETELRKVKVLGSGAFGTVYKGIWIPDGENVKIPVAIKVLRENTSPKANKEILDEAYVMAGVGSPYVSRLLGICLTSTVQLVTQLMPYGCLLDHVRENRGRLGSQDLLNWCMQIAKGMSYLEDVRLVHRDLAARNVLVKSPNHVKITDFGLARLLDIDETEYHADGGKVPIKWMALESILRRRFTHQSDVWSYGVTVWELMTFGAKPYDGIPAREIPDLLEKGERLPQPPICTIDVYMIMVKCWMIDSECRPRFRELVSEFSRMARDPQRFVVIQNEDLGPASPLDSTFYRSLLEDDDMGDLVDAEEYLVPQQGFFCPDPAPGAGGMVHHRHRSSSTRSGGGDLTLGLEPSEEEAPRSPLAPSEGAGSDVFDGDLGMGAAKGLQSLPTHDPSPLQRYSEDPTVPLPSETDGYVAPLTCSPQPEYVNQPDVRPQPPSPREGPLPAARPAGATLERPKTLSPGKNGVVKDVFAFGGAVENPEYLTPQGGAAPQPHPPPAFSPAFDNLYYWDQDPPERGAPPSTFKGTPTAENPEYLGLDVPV

[3] = SK-BR-3 cell growth inhibitors, pilot screen, 24 h, human (AID 572;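 active = viability at or below 10% of carrier control in both of two separate runs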;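 note: compound exposure lasted between 18 and 24 h rather than exactly 24 h; 100% = carrier-treated control wells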); conditions: SK-BR-3 viability, CellTiter-Glo luminescence, at 10 µM, stronger effect = lower value
[4] = HUVEC growth inhibition – cell-based, human, primary screen (AID 575;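 active = viability at or below 30% in both replicate assays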;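 note: 100% = median of untreated cell wells with 0.1% DMSO on each plate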); conditions: HUVEC proliferation, CellTiter-Glo luminescence, 72 h; at 10 µM; stronger effect = lower value
Procedure, shortened: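 material = primary HUVEC, no more than 12 passages | input = 1250 cells per well | controls = vehicle and MePR control wells | measured by = CTG luminescence | times = 72 h compound incubation | format = collagen-coated 384-well format | read-out = % viability vs DMSO wells | doses = single 10 µM dose, 0.1% DMSO, from 5x medium stock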

[5] = growth inhibitors of H69AR lung tumor, primary screen, human, duplicate replicates (AID 580); conditions: H69AR lung tumor cells viability, ATP luminescence, 72 h; at 10 µM; stronger effect = lower value;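 note: 100% = mean luminescence of untreated wells and 0% = no signal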
[6] = reversal of MRP1-mediated doxorubicin resistance, pilot screen, H69AR cells, doxorubicin co-treatment (AID 601;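 active = viability loss from added drug above about 55%, and viability with drug at most 40%, in both replicates, limit read from the data, passing the limit was not always enough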); conditions: CellTiter-Glo, 72 h, at 10 µM; for differential viability (reversal): stronger effect = higher value
[7] = 384-well plate pilot, post-Golgi transport modulator project, inhibition of yeast transport mutant growth (AID 636; in the data active = inhibition above about 31%); conditions: absorbance 615 nm, about 18 h, stronger effect = higher value
[8] = growth suppression of yeast trafficking mutant, preliminary HTS, modulators of trafficking downstream of Golgi apparatus project, 1536-format plate, OD 615 nm (AID 637; in the data active = inhibition above about 30%); conditions: yeast transport mutant growth, absorbance 615 nm, 18 h; stronger effect = higher value
[9] = H69AR cells + 2 uM doxorubicin, measured here: viability with 2 uM doxorubicin, stronger effect = lower value
[10] = H69AR cells, compound alone cytotoxicity

Structure (SMILES) | viability [1] [%] | Her2 level [2] | viability [3] | viability [4] | viability [5] | differential viability (reversal) ([6]; H69AR cells + 2 uM doxorubicin) | viability [6, 9] [%] | viability [6, 10] [%] | inhibition [7] | inhibition [8]
CCn1nnnc1SCC(=O)Nc1nnc(C(C)C)s1 | 88.5 | 84.5% (inactive) | 88.5% (inactive) | 103% (inactive) | 92.2% (inactive) | 2.35% (inactive) | 89.8 | 92.2 | -4.4% (inactive) | 3.11% (inactive)
O=C(CSc1nnc2sc3ccccc3n12)c1ccco1 | 95 | 85.5% (inactive) | 95% (inactive) | 118% (inactive) | 102% (inactive) | 16.9% (inactive) | 85.3 | 102 | -4.46% (inactive) | -6% (inactive)
COc1ccc(C(CNC(=O)c2ccc(OCC3CCCO3)cc2)N2CCOCC2)cc1 (stereo not given) | 90 | 93.5% (inactive) | 90% (inactive) | 82.9% (inactive) | 105% (inactive) | 13.8% (inactive) | 90.7 | 105 | -1.33% (inactive) | -2.42% (inactive)
CN(C)C(=O)CSc1nnc([C@H](Cc2c[nH]c3ccccc23)NC(=O)OC(C)(C)C)o1 | 104 | 96.5% (inactive) | 104% (inactive) | 94.9% (inactive) | 94.6% (inactive) | 0.01% (inactive) | 94.6 | 94.6 | -3.68% (inactive) | 5.57% (inactive)
O=C(c1ccco1)N1CCN(c2ccc(Cl)cc2)CC1 | 86 | 116% (inactive) | 86% (inactive) | 95.6% (inactive) | 99.8% (inactive) | 19.1% (inactive) | 80.8 | 99.8 | -0.93% (inactive) | -5.4% (inactive)
O=C(NCC1CCCO1)c1ccccc1-c1nc(-c2ccc(Cl)cc2)no1 (stereo not given) | 78.5 | 87.5% (inactive) | 78.5% (inactive) | 76% (inactive) | 95.1% (inactive) | 6.99% (inactive) | 88.1 | 95.1 | -5.68% (inactive) | 1.8% (inactive)
CCc1nc2sc3c(c2c(=O)o1)CCCC3 | 102 | 81% (inactive) | 102% (inactive) | 82.1% (inactive) | 96.3% (inactive) | -0.255% (inactive) | 96.6 | 96.3 | -7.5% (inactive) | -9.84% (inactive)
O=C(c1ccc2c(c1)[nH]c(=S)n1c3ccccc3nc21)N1CCN(c2ncccn2)CC1 | 100 | 82% (inactive) | 100% (inactive) | 88.7% (inactive) | 96.3% (inactive) | 5.5% (inactive) | 90.8 | 96.3 | -3.95% (inactive) | 3.67% (inactive)
Cn1c(-c2ccccc2)cc(=O)c2ccccc21 | 98.5 | 109% (inactive) | 98.5% (inactive) | 102% (inactive) | 96.6% (inactive) | -6.83% (inactive) | 103 | 96.6 | -1.43% (inactive) | -2.13% (inactive)
COCCn1c(SCC(=O)Nc2sc(C)c(C)c2C#N)nnc1C(C)C | 98 | 92.5% (inactive) | 98% (inactive) | 96% (inactive) | 89.6% (inactive) | -3.22% (inactive) | 92.8 | 89.6 | -0.13% (inactive) | -4.35% (inactive)
O=C1CC(c2cccs2)CC2=C1C(c1ccccc1)n1ncnc1N2 (stereo not given) | 105 | 104% (inactive) | 105% (inactive) | 100% (inactive) | 93.8% (inactive) | -5.41% (inactive) | 99.2 | 93.8 | -4.53% (inactive) | -2.3% (inactive)
COc1ccc2cc(C#N)c(SCC(=O)N3CCCC3)nc2c1 | 97 | 81% (inactive) | 97% (inactive) | 90.4% (inactive) | 70.2% (inactive) | -5.28% (inactive) | 75.5 | 70.2 | 0.95% (inactive) | -5.08% (inactive)
CCOc1c(C)cc2[nH]c(CCC(=O)O)nc2c1C | 123 | 103% (inactive) | 123% (inactive) | 95.4% (inactive) | 93.2% (inactive) | -1.08% (inactive) | 94.3 | 93.2 | -6.58% (inactive) | 14.4% (inactive)
COc1ccc(-c2ccc(CCC(=O)O)n2NC(=O)c2cccs2)cc1 | 122 | 92% (inactive) | 122% (inactive) | 95.5% (inactive) | 101% (inactive) | 3% (inactive) | 98.3 | 101 | -2.76% (inactive) | 2.06% (inactive)
O=C(C1CCCN(S(=O)(=O)c2ccc(Br)s2)C1)N1CCCCCC1 (stereo not given) | 83.5 | 95% (inactive) | 83.5% (inactive) | 98.4% (inactive) | 98.1% (inactive) | 9.84% (inactive) | 88.2 | 98.1 | -3.16% (inactive) | -3.5% (inactive)
O=C(CSc1nc2ccccc2c(=O)n1CCC(=O)N1CCCCC1)NCc1ccccc1 | 102 | 80% (inactive) | 102% (inactive) | 99.5% (inactive) | 81.8% (inactive) | -13.3% (inactive) | 95.1 | 81.8 | -1.84% (inactive) | -2.86% (inactive)
CCOC(=O)N1CCN(C(=O)CCc2ccc(S(=O)(=O)NCCc3ccccc3)cc2)CC1 | 89.5 | 102% (inactive) | 89.5% (inactive) | 87.2% (inactive) | 101% (inactive) | 17.6% (inactive) | 83.1 | 101 | -0.13% (inactive) | -4% (inactive)
Cc1noc(C)c1COC(=O)c1ccccc1Oc1ccccc1 | 91 | 106% (inactive) | 91% (inactive) | 79.1% (inactive) | 96.5% (inactive) | 26.8% (inactive) | 69.8 | 96.5 | -3.25% (inactive) | -5.56% (inactive)
Cc1nc2ccccc2cc1O | 133 | 104% (inactive) | 133% (inactive) | 85.9% (inactive) | 92% (inactive) | -16.9% (inactive) | 109 | 92 | -6.05% (inactive) | 13.1% (inactive)
CC(=O)c1cc(Cl)ccc1OC(=O)c1ccco1 | 106 | 92.5% (inactive) | 106% (inactive) | 95.3% (inactive) | 89.2% (inactive) | -3.25% (inactive) | 92.5 | 89.2 | -0.65% (inactive) | -4.43% (inactive)
CC1(C)CC(=O)C2=C(C1)OC(=O)C2(NC(=O)c1cccs1)C(F)(F)F (stereo not given) | 102 | 83% (inactive) | 102% (inactive) | 88.3% (inactive) | 98% (inactive) | 3.83% (inactive) | 94.2 | 98 | -4.05% (inactive) | 12.2% (inactive)
O=S(=O)(c1cccs1)N1CCN(C/C=C/c2ccccc2)CC1 | 101 | 91.5% (inactive) | 101% (inactive) | 83.3% (inactive) | 82.9% (inactive) | 1.57% (inactive) | 81.4 | 82.9 | -3.73% (inactive) | 2.1% (inactive)
N#CCCNCC1(c2ccccc2)CCCC1 | 96 | 94% (inactive) | 96% (inactive) | 106% (inactive) | 102% (inactive) | 12.9% (inactive) | 89.4 | 102 | 2.97% (inactive) | -4.13% (inactive)
O=C(CSc1nnc(Cc2cc(=O)[nH]c(=O)[nH]2)n1-c1ccccc1)NCC1CCCO1 (stereo not given) | 99 | 84.5% (inactive) | 99% (inactive) | 96.1% (inactive) | 98.4% (inactive) | 3.05% (inactive) | 95.4 | 98.4 | -6.8% (inactive) | -1.11% (inactive)
CCOC(=O)N1CCN(C(=O)Cn2ncn3nc(-c4cccs4)cc3c2=O)CC1 | 97 | 136% (inactive) | 97% (inactive) | 111% (inactive) | 90.9% (inactive) | -9.68% (inactive) | 101 | 90.9 | 1.71% (inactive) | 0.33% (inactive)
c1ccc2nc(-c3nc4ccccc4[nH]3)ccc2c1 | 104 | 74% (inactive) | 104% (inactive) | 55.2% (inactive) | 66.6% (inactive) | -3.97% (inactive) | 70.6 | 66.6 | 0% (inactive) | -1.64% (inactive)
O=S(=O)(NCc1ccco1)c1cccc2cccnc12 | 105 | 93.5% (inactive) | 105% (inactive) | 89.7% (inactive) | 79% (inactive) | -9.52% (inactive) | 88.5 | 79 | -1.18% (inactive) | -1.45% (inactive)
